Data as given in ChEMBL document CHEMBL1129989, “Minor structural differences in Boc-CCK-4 derivatives dictate affinity and selectivity for CCK-A and CCK-B receptors” (J Med Chem, 1997).
*1 amine or outer side, *2 acyl side, *3 side chain or, on linkers, in order; H or OH if unused. Where a SMILES comes first, the peptide text is derived from it. Side-chain parts run from the residue outwards. The star is where a group is joined. NH(4-MeO-phenyl) = COc1ccc(N*)cc1; pNA = O=[N+]([O-])c1ccc(N*)cc1; X2 = O=[N+]([O-])c1cccc(N*)c1; NH(3-MeOPh) = COc1cccc(N*)c1; 3Abz = Nc1cccc(C(=O)O)c1; 4Abz = Nc1ccc(C(=O)O)cc1; X1 = CC(=O)c1ccc(N*)cc1; 2Abz = Nc1ccccc1C(=O)O; Boc = CC(C)(C)OC(=O)*; CO = O=C([*:1])[*:2]

Assays:
Cavia porcellus [1] = species on record: Cavia porcellus; assay: Relative affinity for type B (cortex) over type A (pancreatic) cholecystokinin receptors
In short: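 Selectivity ratio is IC50 in cortex divided by IC50 in pancreas. Both IC50s come from displacement of specific [125I]Bolton–Hunter CCK-8 binding, each determination run in duplicate.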

[2] = target: Cholecystokinin type B receptor (Cavia porcellus); assay: Displacement of [125I]- BH-CCK-8 from Cholecystokinin type B receptor of guinea pig cortex
[3] = target: T1, Cholecystokinin receptor type A (Cavia porcellus, UniProt Q63931); assay: Displacement of [125I]- BH-CCK-8 from Cholecystokinin type A receptor of guinea pig pancreas
T1 sequence (Q63931 whole entry): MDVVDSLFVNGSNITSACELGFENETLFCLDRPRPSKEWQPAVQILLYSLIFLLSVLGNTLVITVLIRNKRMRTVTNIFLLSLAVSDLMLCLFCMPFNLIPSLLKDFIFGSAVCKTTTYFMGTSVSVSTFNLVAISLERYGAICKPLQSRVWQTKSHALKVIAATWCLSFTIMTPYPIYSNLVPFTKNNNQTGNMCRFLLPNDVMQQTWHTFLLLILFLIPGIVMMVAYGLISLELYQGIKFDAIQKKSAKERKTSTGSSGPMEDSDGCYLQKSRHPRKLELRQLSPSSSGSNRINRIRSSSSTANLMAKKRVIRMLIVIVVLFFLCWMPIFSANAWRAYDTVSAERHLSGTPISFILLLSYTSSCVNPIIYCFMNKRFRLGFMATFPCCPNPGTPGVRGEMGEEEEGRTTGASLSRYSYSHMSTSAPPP
In short: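 Competition binding in pancreas and cortex tissue membranes with [125I]Bolton–Hunter CCK-8 as radioligand. […] Values are means ± SE over several determinations, each run in duplicate with <5% sample variability.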

Cavia porcellus [4] = species on record: Cavia porcellus; assay: Concentration that stimulated amylase release in guinea pig pancreatic acini relative to CCK-8; format: functional
Cavia porcellus [5] = species on record: Cavia porcellus; assay: The maximal response elicited by the compound (concentration of 100 uM) relative to the maximal response elicited by CCK-8 (1 uM) in the PI hydrolysis assay; format: functional
NCI-H345 [6] = assay: Concentration that produced 50% of the maximal response in intracellular calcium mobilization in the NCI-H345 cells.; format: functional, cell-based; conditions: Homo sapiens
In short: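 NCI-H345 cells carry the CCK-B/gastrin receptor. Intracellular calcium mobilization was read by indo-1 fluorescence. […] Values are means ± SE of several determinations.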

NCI-H345 [7] = assay: The maximal response elicited by the compound (concentration of 10 uM) relative to the maximal response elicited by CCK-8; format: functional, Homo sapiens
NCI-H345 [8] = assay: The maximal response elicited by the compound (concentration of 1 uM) relative to the maximal response elicited by CCK-8; format: functional, Homo sapiens

Structure (SMILES)	C/P (Cavia porcellus [1])	IC50 [2] [µM]	IC50 [3] [µM]	EC50 (NCI-H345 [6]) [µM]	EC50 (Cavia porcellus [4]) [µM]	Max response (Cavia porcellus [5]) [%]	Max response (NCI-H345 [7]) [%]	Max response (NCI-H345 [8]) [%]
COC(=O)c1ccccc1NC(=O)NCCCC[C@H](NC(=O)[C@H](Cc1c[nH]c2ccccc12)NC(=O)OC(C)(C)C)C(=O)N[C@@H](CC(=O)O)C(=O)N[C@@H](Cc1ccccc1)C(N)=O (Boc-WK([CO-2Abz-OMe])DF-NH2)	91	3.1	–	–	–	–	–	–
COC(=O)c1ccc(NC(=O)NCCCC[C@H](NC(=O)[C@H](Cc2c[nH]c3ccccc23)NC(=O)OC(C)(C)C)C(=O)N[C@@H](CC(=O)O)C(=O)N[C@@H](Cc2ccccc2)C(N)=O)cc1 (Boc-WK([CO-4Abz-OMe])DF-NH2)	–	–	0.071	–	–	–	–	–
CC(=O)c1ccc(NC(=O)NCCCC[C@H](NC(=O)[C@H](Cc2c[nH]c3ccccc23)NC(=O)OC(C)(C)C)C(=O)N[C@@H](CC(=O)O)C(=O)N[C@@H](Cc2ccccc2)C(N)=O)cc1 (Boc-WK([CO-X1])DF-NH2)	0.26	–	0.046	0.12	0.085	80	91	–
CC(C)(C)OC(=O)N[C@@H](Cc1c[nH]c2ccccc12)C(=O)N[C@@H](CCCCNC(=O)Nc1ccc([N+](=O)[O-])cc1)C(=O)N[C@@H](CC(=O)O)C(=O)N[C@@H](Cc1ccccc1)C(N)=O (Boc-WK([CO-pNA])DF-NH2)	0.75	–	0.041	0.047	0.039	74	–	94

The remaining molecules from weak to strong by IC50 [3], led by results:

C/P (Cavia porcellus [1])	IC50 [2] [µM]	IC50 [3] [µM]	EC50 (NCI-H345 [6]) [µM]	Structure (SMILES)	EC50 (Cavia porcellus [4]) [µM]	Max response (Cavia porcellus [5]) [%]	Max response (NCI-H345 [7]) [%]	Max response (NCI-H345 [8]) [%]
67	–	0.015	–	COC(=O)c1cccc(NC(=O)NCCCC[C@H](NC(=O)[C@H](Cc2c[nH]c3ccccc23)NC(=O)OC(C)(C)C)C(=O)N[C@@H](CC(=O)O)C(=O)N[C@@H](Cc2ccccc2)C(N)=O)c1 (Boc-WK([CO-3Abz-OMe])DF-NH2)	–	–	–	–
50	–	0.014	–	COc1ccc(NC(=O)NCCCC[C@H](NC(=O)[C@H](Cc2c[nH]c3ccccc23)NC(=O)OC(C)(C)C)C(=O)N[C@@H](CC(=O)O)C(=O)N[C@@H](Cc2ccccc2)C(N)=O)cc1 (Boc-WK([CO-NH(4-MeO-phenyl)])DF-NH2)	–	–	–	–
150	–	0.0094	–	COc1cccc(NC(=O)NCCCC[C@H](NC(=O)[C@H](Cc2c[nH]c3ccccc23)NC(=O)OC(C)(C)C)C(=O)N[C@@H](CC(=O)O)C(=O)N[C@@H](Cc2ccccc2)C(N)=O)c1 (Boc-WK([CO-NH(3-MeOPh)])DF-NH2)	–	–	–	–
210	–	0.0058	–	CC(C)(C)OC(=O)N[C@@H](Cc1c[nH]c2ccccc12)C(=O)N[C@@H](CCCCNC(=O)Nc1cccc([N+](=O)[O-])c1)C(=O)N[C@@H](CC(=O)O)C(=O)N[C@@H](Cc1ccccc1)C(N)=O (Boc-WK([CO-X2])DF-NH2)	–	–	–	–
